Measurements as given in ChEMBL document CHEMBL1144767, “Characterization of chemical libraries for luciferase inhibitory activity” (J Med Chem, 2008).
The source made the active and inactive calls. The calls are words filed in the database; no cut-off is given here.

Assays:
[1] = molecular target: Luciferin 4-monooxygenase (Photinus pyralis) (UniProt P08659); assay: (§1) Inhibition of Photinus pyralis luciferase by BrightGlo reporter gene assay
Summary of the method: (§2)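 5 nM purified P. pyralis luciferase in SteadyGlo or BrightGlo reporter-gene reagent; no extra ATP or D-luciferin added. 1536-well luminescence. Curves from 16 two-fold concentrations in duplicate, repeated on two or three separate days.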

[2] = molecular target: Luciferin 4-monooxygenase (Photinus pyralis) (UniProt P08659); assay: (§3) Inhibition of Photinus pyralis luciferase by Steady-Glo reporter gene assay; summary of the method: as §2
[3] = Inhibition of Renilla reniformis luciferase
[4] = molecular target: T1, Luciferin 4-monooxygenase (Photinus pyralis, UniProt P08659); assay: Inhibition of Photinus pyralis luciferase by Easy lite assay
Summary of the method: (§4)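 Detection by 2 µL of EasyLite or Kinase-Glo reagent (Kinase-Glo containing P. pennsylvanica luciferase). 1536-well luminescence. 16 two-fold concentrations, duplicate wells, repeated on two or three days.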

[5] = molecular target: T1, Luciferin 4-monooxygenase; assay: Inhibition of Photinus pyralis luciferase
[6] = molecular target: T2, Luciferin 4-monooxygenase (Photuris pensylvanica) (UniProt Q27757); assay: (§5) Inhibition of luciferase Photuris pennsylvanica by Promega Kinase-Glo assay; summary of the method: as §4
T2 sequence (whole entry): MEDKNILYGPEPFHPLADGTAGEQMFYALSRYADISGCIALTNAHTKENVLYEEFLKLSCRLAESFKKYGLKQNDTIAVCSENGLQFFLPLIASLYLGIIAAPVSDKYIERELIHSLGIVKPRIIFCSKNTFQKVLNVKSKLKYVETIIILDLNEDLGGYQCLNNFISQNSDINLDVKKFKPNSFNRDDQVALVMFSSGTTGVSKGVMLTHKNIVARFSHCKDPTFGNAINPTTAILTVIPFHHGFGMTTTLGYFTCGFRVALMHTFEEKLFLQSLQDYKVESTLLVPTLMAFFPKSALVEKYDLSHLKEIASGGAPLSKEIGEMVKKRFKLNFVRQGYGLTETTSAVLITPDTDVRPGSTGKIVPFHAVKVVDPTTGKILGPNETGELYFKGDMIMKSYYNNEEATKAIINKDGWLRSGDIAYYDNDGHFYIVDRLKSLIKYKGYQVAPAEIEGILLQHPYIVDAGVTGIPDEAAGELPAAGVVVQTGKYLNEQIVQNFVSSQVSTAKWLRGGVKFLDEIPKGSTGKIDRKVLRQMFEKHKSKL

[7] = molecular target: T1, Luciferin 4-monooxygenase; assay: as §1; summary of the method: as §2
[8] = molecular target: T1, Luciferin 4-monooxygenase; assay: Inhibition of Photinus pyralis luciferase by PK-Light assay
[9] = molecular target: T1, Luciferin 4-monooxygenase; assay: as §3; summary of the method: as §2
[10] = molecular target: T3, Luciferin 4-monooxygenase (Photuris pensylvanica, UniProt Q27757); assay: as §5; summary of the method: as §4
T3 sequence (Q27757 whole entry): T2 sequence (whole entry)

[11] = molecular target: Luciferin 4-monooxygenase (Photinus pyralis) (UniProt P08659); assay: Inhibition of Photinus pyralis luciferase at 1 uM
[12] = molecular target: Luciferin 4-monooxygenase (Photinus pyralis) (UniProt P08659); assay: Inhibition of Photinus pyralis luciferase at 3 uM

T1 sequence (P08659 whole entry): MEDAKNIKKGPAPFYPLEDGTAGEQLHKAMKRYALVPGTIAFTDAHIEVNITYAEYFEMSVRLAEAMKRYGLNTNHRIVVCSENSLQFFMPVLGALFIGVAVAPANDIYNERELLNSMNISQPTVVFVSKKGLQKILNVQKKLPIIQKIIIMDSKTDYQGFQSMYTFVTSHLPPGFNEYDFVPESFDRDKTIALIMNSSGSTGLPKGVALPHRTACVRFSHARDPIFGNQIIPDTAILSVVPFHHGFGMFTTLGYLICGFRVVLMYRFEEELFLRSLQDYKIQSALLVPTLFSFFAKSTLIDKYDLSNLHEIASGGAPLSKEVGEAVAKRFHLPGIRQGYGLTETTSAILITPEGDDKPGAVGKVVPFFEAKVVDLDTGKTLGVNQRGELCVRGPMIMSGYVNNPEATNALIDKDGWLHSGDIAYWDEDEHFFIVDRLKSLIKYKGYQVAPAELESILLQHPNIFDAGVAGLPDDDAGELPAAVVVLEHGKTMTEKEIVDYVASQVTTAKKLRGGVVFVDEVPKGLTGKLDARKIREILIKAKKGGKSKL
Luciferin 4-monooxygenase (Photinus pyralis), sequence (P08659 whole entry): as above

Activity [1] | Activity [2] | IC50 [3] [µM] | IC50 [4] [nM] | IC50 [5] [nM] | Activity [6] | IC50 [7] [µM] | IC50 [8] [nM] | IC50 [9] [µM] | IC50 [10] [µM] | inhibition [11] [%] | inhibition [12] [%] | Compound
inactive | inactive | > 25 | – | – | – | – | – | – | – | – | – | Cc1ccc(-c2cc(C(=O)N3CCN(c4ncccn4)CC3)c3ccccc3n2)cc1
– | – | – | 1800 | 320 | inactive | 0.6 | 1100 | 2.8 | – | – | – | Cc1ccc(C(=O)Cn2c3c(sc2=N)CCCC3)cc1
– | – | – | 11000 | 6200 | inactive | 60 | 6400 | > 100 | – | – | – | COc1cccc(-c2cc(=O)c3ccccc3o2)c1N
– | – | – | 1500 | 600 | inactive | 8.3 | 2800 | > 50 | – | – | – | CCOc1ccc(NC(=O)c2ccccc2OC)cc1
– | – | – | 1300 | 1100 | – | 3.2 | 6100 | 2.5 | 9.5 | – | – | CS(=O)(=O)c1ccc2nc(NC(=O)c3cccs3)sc2c1
– | – | > 50 | 170 | 80 | – | 0.08 | 170 | 0.2 | 10 | – | – | O=C(/C=C\Nc1ccccc1Br)c1ccccn1
– | – | – | 4500 | 1200 | – | 5.9 | 2100 | 10.3 | 3.6 | – | – | COc1ccc2nc(NC(=O)c3ccoc3C)sc2c1
– | – | – | 7400 | 4700 | inactive | 30 | 6600 | > 100 | – | – | – | Cc1cccc(C#Cc2ccccc2)n1
– | – | – | 1100 | 1000 | – | 3.6 | 3600 | 4 | 14.2 | – | – | O=C(/C=C\Nc1ccc(F)cc1)c1ccco1
– | – | – | 2300 | 1000 | inactive | 12 | 3300 | 11 | – | – | – | Cc1ccc(-c2noc(-c3ccccc3Br)n2)cc1
– | – | – | – | – | – | – | – | – | – | 28 | – | CCN(CC)c1ccc2cc(-c3nc4ccccc4n3C)c(=O)oc2c1
inactive | inactive | 11 | – | – | – | – | – | – | – | – | – | CCOc1ccc(-c2cc(C(=O)N3CCN(c4ccccn4)CC3)c3ccccc3n2)cc1
inactive | inactive | 20 | 1000 | 900 | – | – | 1400 | – | > 50 | – | – | CCOC(=O)N1CCN(C(=O)c2cc(-c3ccc(OCC)cc3)nc3ccccc23)CC1
– | – | – | 1200 | 300 | – | 1.9 | 1200 | 0.9 | > 50 | – | – | O=C(/C=C\Nc1cccc(F)c1)c1ccc2c(c1)OCO2
– | – | – | 2100 | 400 | inactive | 2.6 | 1600 | 1.4 | – | – | – | c1ccc(-c2noc(-c3ccc4ccccc4c3)n2)cc1
– | – | – | 2100 | 600 | inactive | 11.3 | 1450 | 12 | – | – | – | CCOc1ccc2nc(NC(=O)Nc3cccs3)sc2c1
inactive | inactive | > 25 | 1100 | 1300 | – | – | 2400 | – | > 50 | – | – | CCOc1ccc(-c2cc(C(=O)N3CCN(C)CC3)c3ccccc3n2)cc1
– | – | – | 3600 | 800 | inactive | 2.6 | 2500 | 20 | – | – | – | O=C(N/N=C/c1ccccc1O)c1ccccc1O
– | – | – | 5100 | 3200 | – | 12 | 13000 | 2.6 | 12 | – | – | Brc1ccc(-c2nc(-c3ccccn3)no2)o1
– | – | – | 3600 | 200 | – | 5.3 | 4700 | 10 | > 50 | – | – | C[C@@H](C(=O)O)c1ccc(N2Cc3ccccc3C2=O)cc1 [(R)-INDOPROFEN]
– | – | – | 3200 | 1100 | inactive | 13.3 | 5400 | 10 | – | – | 100 | COc1ccc(-c2cc3ccc(OCc4nn[nH]n4)cc3oc2=O)cc1
